Experimental data reported in PubChem BioAssay.
The source made the active and inactive calls.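 How the source made its calls, unless noted: active means calcium signal rise above buffer-control mean plus 5 SD in both duplicates, and also a hit in the primary screen; inactive means the rest.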

Biological target: Short transient receptor potential channel 4 (Mus musculus) (UniProt Q9QUQ5)
Assay: calcium flux activators in TRPC4/5HT1a cells, counter-screen for TRPC4 activator project, cell-based, second counter screen, HEK293 TRPC4/5HT1a, Fluo-4 (AID 434977)
Conditions: Fluo-4 calcium flux, at 10 µM; active compounds read high
For `COc1ccc(CN2CCN(Cc3ccccc3F)CC2)c(OC)c1`, the outcome was “inactive”. For `C/C(N)=C(/C#N)C(=O)COC(=O)CC12CC3CC(CC(C3)C1)C2`, the outcome was “inactive”. In the case of `CCCCC[n+]1cccc2c3ccccc3ccc21`, the outcome is reported as “inactive”. In the case of `COc1ccc(OC)c(Nc2cc(-c3ccccc3)nc(N)n2)c1`, the outcome is reported as “inactive”. With `CCC1CCCCN1Cc1nc2c(c(=O)n(C)c(=O)n2C)n1Cc1ccccc1` (stereo not given) the outcome was “inactive”. With `CCOC(=O)C1CCN(C2CCN(C(=O)c3oc4c(C)c(C)ccc4c3C)CC2)CC1` the outcome was “inactive”. With `O=[N+]([O-])c1cccc(-c2nnc(C3CC3)o2)c1` the outcome was “inactive”. With `CCOc1c(Cl)cc(CNCC(O)c2ccccc2)cc1OC` (stereo not given) the outcome was “inactive”. In the case of `O=C(c1cccc(C(=O)N2CCN(c3ccccc3)CC2)c1)N1CCN(c2ccccc2)CC1`, the outcome is reported as “inactive”. With `Cc1ccn2c(-c3csc(NCc4ccco4)n3)c(C)nc2c1` the outcome was “inactive”. In the case of `COc1ccc(Nc2nc(N)c3ccccc3n2)c(OC)c1`, the outcome is reported as “inactive”. With `CCc1c(C(=O)N2CCCN(C)CC2)csc1C` the outcome was “inactive”. In the case of `COc1ccc(C)cc1N(C(=O)c1snc(C(N)=O)c1N)C(C(=O)NC1CCCC1)c1ccc(F)cc1` (stereo not given), the outcome is reported as “inactive”. With `CC(C)(c1ccccc1)c1ccc(OCCCNCCO)cc1` the outcome was “inactive”. With `Cc1ccc(-n2nc(-c3cccs3)cc2C(=O)NCC2CCCO2)c(C)c1` (stereo not given) the outcome was “inactive”. For `CC(C)CCN1CCN(Cc2ccsc2)CC1CCO` (stereo not given), the outcome was “inactive”. For `CN(CC1CCCN(CCc2cccc(C(F)(F)F)c2)C1)C(=O)c1cc2ccccc2o1` (stereo not given), the outcome was “inactive”. With `Oc1ccc(CN2CCc3ccccc3C2)c2cccnc12` the outcome was “inactive”. In the case of `COc1ccc(C2C(C(C)=O)=C(O)C(=O)N2c2ccc(Br)cc2)cc1` (stereo not given), the outcome is reported as “inactive”. In the case of `CCOC(=O)c1c(N)sc(C(O)(C(F)(F)F)C(F)(F)F)c1-c1ccccc1`, the outcome is reported as “inactive”. In the case of `CC1CCCN(CCCN2C(=O)C3C(C(=O)Nc4ccc(Cl)cc4)C4C=CC3(O4)C2C(=O)NC2CCCCC2)C1` (stereo not given), the outcome is reported as “inactive”. For `O=C(C[n+]1cccc(CNC(=O)c2ccc(OC(F)F)cc2)c1)Nc1ccc(SC(F)F)cc1`, the outcome was “inactive”. With `Cc1ncsc1CCOC(=O)c1cccc([N+](=O)[O-])c1` the outcome was “inactive”. For `CC#CC[N+](C)(C)CCCCCCCCCCCC`, the outcome was “inactive”. In the case of `Cc1cc(OCc2cc(C(=O)NCCN3CCCCC3CO)no2)cc(C)c1Cl` (stereo not given), the outcome is reported as “inactive”. For `Cc1cc(N2CCC(C)CC2)nc2cccc(O)c12`, the outcome was “inactive”. In the case of `Fc1ccccc1COc1ccc(Br)cc1CNCC1CCCO1` (stereo not given), the outcome is reported as “inactive”. In the case of `Cn1cc(CNCC2CCCO2)c(-c2ccc(Oc3ccccc3)cc2)n1` (stereo not given), the outcome is reported as “inactive”. In the case of `COc1cccc(C2=NN(C(=O)c3ccco3)C(c3ccco3)C2)c1` (stereo not given), the outcome is reported as “inactive”. For `O=C(COC(=O)Cn1cnc2ccccc2c1=O)Nc1ccccc1Sc1ccc(Cl)cc1`, the outcome was “inactive”. In the case of `NC(=O)c1nsc(C(=O)N(Cc2ccccc2Cl)C(C(=O)NCC2CCCO2)c2ccc(O)cc2)c1N` (stereo not given), the outcome is reported as “inactive”. With `O=C(NC1CCCCC1)N1CCN(C(c2ccccc2)c2ccccc2)CC1` the outcome was “inactive”. With `Cc1ccc(NC(=S)N(CCCN(C)C)Cc2cc3cc4c(cc3[nH]c2=O)OCO4)c(C)c1` the outcome was “inactive”. In the case of `CCCC[n+]1c2ccccc2cc2ccccc21`, the outcome is reported as “inactive”. With `CC(C)(C)CC(C)(C)NCC(O)COc1ccc2c(c1)CCC2` (stereo not given) the outcome was “inactive”. With `CCOc1ccc(Cl)cc1/C=N/O` the outcome was “inactive”. In the case of `O=C(C[n+]1cc(-c2ccc(Cl)c(Cl)c2)n2c1CCC2)N1c2ccccc2Sc2ccccc21`, the outcome is reported as “inactive”. In the case of `CC1CCc2c(sc3ncnc(SCC(=O)Nc4ccc(C(=O)O)cc4)c23)C1` (stereo not given), the outcome is reported as “inactive”. For `NS(=O)(=O)c1ccc(Nc2nc(-c3ccc(O)cc3O)cs2)cc1`, the outcome was “inactive”. With `CCCn1c(NC(=O)c2ccc(Cl)c(S(=O)(=O)N3CCCC3)c2)nc2ccccc21` the outcome was “inactive”.

System: not listed separately
Assay: serotonin-gated TRPC4 signal block – cell-based, second counter screen, HEK293 TRPC4/5HT1a, Fluo-4, counter-screen for TRPC4 inhibitor project, confirmation (AID 434978;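 active means primary screen active whose calcium signal fell more than 3 SD beyond the full-serotonin control mean in both duplicate plates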;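 on outcome: serotonin given first at submaximal then at maximal dose after compound preincubation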)
Conditions: Fluo-4 calcium flux, at 10 µM, serotonin added to trigger calcium flux; active compounds read high
Method in brief: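 Material: HEK293 line stably carrying TRPC4 plus 5HT1a receptor | Replicates: Each compound tested on duplicate plates | Benchmarks: ECmax serotonin control wells | Measured by: Kinetic Fluo-4 fluorescence readout of calcium flux | Incubation: 110 s each for compound, submaximal and ECmax serotonin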
With `COc1ccc(CN2CCN(Cc3ccccc3F)CC2)c(OC)c1` the inhibition was 30.4% (active). For `C/C(N)=C(/C#N)C(=O)COC(=O)CC12CC3CC(CC(C3)C1)C2`, the inhibition was 32.2% (active). In the case of `CCCCC[n+]1cccc2c3ccccc3ccc21`, the inhibition is reported as 28.4% (active). For `COc1ccc(OC)c(Nc2cc(-c3ccccc3)nc(N)n2)c1`, the inhibition was 37.9% (active). For `CCC1CCCCN1Cc1nc2c(c(=O)n(C)c(=O)n2C)n1Cc1ccccc1` (stereo not given), the inhibition was 38.1% (active). In the case of `CCOC(=O)C1CCN(C2CCN(C(=O)c3oc4c(C)c(C)ccc4c3C)CC2)CC1`, the outcome is reported as “inactive”. For `O=[N+]([O-])c1cccc(-c2nnc(C3CC3)o2)c1`, the outcome was “inactive”. With `CCOc1c(Cl)cc(CNCC(O)c2ccccc2)cc1OC` (stereo not given) the outcome was “inactive”. In the case of `O=C(c1cccc(C(=O)N2CCN(c3ccccc3)CC2)c1)N1CCN(c2ccccc2)CC1`, the inhibition is reported as 26.9% (active). In the case of `Cc1ccn2c(-c3csc(NCc4ccco4)n3)c(C)nc2c1`, the inhibition is reported as 22.8% (active). For `COc1ccc(Nc2nc(N)c3ccccc3n2)c(OC)c1`, the inhibition was 26.1% (active). With `CCc1c(C(=O)N2CCCN(C)CC2)csc1C` the outcome was “inactive”. For `COc1ccc(C)cc1N(C(=O)c1snc(C(N)=O)c1N)C(C(=O)NC1CCCC1)c1ccc(F)cc1` (stereo not given), the inhibition was 41.2% (active). With `CC(C)(c1ccccc1)c1ccc(OCCCNCCO)cc1` the inhibition was 13.3% (active). For `Cc1ccc(-n2nc(-c3cccs3)cc2C(=O)NCC2CCCO2)c(C)c1` (stereo not given), the outcome was “inactive”. With `CC(C)CCN1CCN(Cc2ccsc2)CC1CCO` (stereo not given) the inhibition was 33.8% (active). In the case of `CN(CC1CCCN(CCc2cccc(C(F)(F)F)c2)C1)C(=O)c1cc2ccccc2o1` (stereo not given), the inhibition is reported as 1.18% (active). In the case of `Oc1ccc(CN2CCc3ccccc3C2)c2cccnc12`, the inhibition is reported as 19.6% (active). For `COc1ccc(C2C(C(C)=O)=C(O)C(=O)N2c2ccc(Br)cc2)cc1` (stereo not given), the inhibition was 23.3% (active). In the case of `CCOC(=O)c1c(N)sc(C(O)(C(F)(F)F)C(F)(F)F)c1-c1ccccc1`, the inhibition is reported as 36.8% (active). With `CC1CCCN(CCCN2C(=O)C3C(C(=O)Nc4ccc(Cl)cc4)C4C=CC3(O4)C2C(=O)NC2CCCCC2)C1` (stereo not given) the inhibition was 26.1% (active). For `O=C(C[n+]1cccc(CNC(=O)c2ccc(OC(F)F)cc2)c1)Nc1ccc(SC(F)F)cc1`, the outcome was “inactive”. In the case of `Cc1ncsc1CCOC(=O)c1cccc([N+](=O)[O-])c1`, the inhibition is reported as 40% (active). For `CC#CC[N+](C)(C)CCCCCCCCCCCC`, the inhibition was 9.36% (active). With `Cc1cc(OCc2cc(C(=O)NCCN3CCCCC3CO)no2)cc(C)c1Cl` (stereo not given) the inhibition was 21.5% (active). With `Cc1cc(N2CCC(C)CC2)nc2cccc(O)c12` the outcome was “inactive”. For `Fc1ccccc1COc1ccc(Br)cc1CNCC1CCCO1` (stereo not given), the inhibition was 16.8% (active). For `Cn1cc(CNCC2CCCO2)c(-c2ccc(Oc3ccccc3)cc2)n1` (stereo not given), the inhibition was 45.9% (active). With `COc1cccc(C2=NN(C(=O)c3ccco3)C(c3ccco3)C2)c1` (stereo not given) the inhibition was 20.6% (active). In the case of `O=C(COC(=O)Cn1cnc2ccccc2c1=O)Nc1ccccc1Sc1ccc(Cl)cc1`, the inhibition is reported as 26.1% (active). With `NC(=O)c1nsc(C(=O)N(Cc2ccccc2Cl)C(C(=O)NCC2CCCO2)c2ccc(O)cc2)c1N` (stereo not given) the inhibition was 28.6% (active). With `O=C(NC1CCCCC1)N1CCN(C(c2ccccc2)c2ccccc2)CC1` the outcome was “inactive”. With `Cc1ccc(NC(=S)N(CCCN(C)C)Cc2cc3cc4c(cc3[nH]c2=O)OCO4)c(C)c1` the inhibition was 14.4% (active). With `CCCC[n+]1c2ccccc2cc2ccccc21` the inhibition was 18.4% (active). For `CC(C)(C)CC(C)(C)NCC(O)COc1ccc2c(c1)CCC2` (stereo not given), the outcome was “inactive”. For `CCOc1ccc(Cl)cc1/C=N/O`, the inhibition was 39.8% (active). With `O=C(C[n+]1cc(-c2ccc(Cl)c(Cl)c2)n2c1CCC2)N1c2ccccc2Sc2ccccc21` the inhibition was 18.7% (active). With `CC1CCc2c(sc3ncnc(SCC(=O)Nc4ccc(C(=O)O)cc4)c23)C1` (stereo not given) the outcome was “inactive”. For `NS(=O)(=O)c1ccc(Nc2nc(-c3ccc(O)cc3O)cs2)cc1`, the outcome was “inactive”. With `CCCn1c(NC(=O)c2ccc(Cl)c(S(=O)(=O)N3CCCC3)c2)nc2ccccc21` the outcome was “inactive”.
